# Source: PMC2668958 (Combinatorial chemistry & high throughput screening, 2008)
# Experiments:
# Glucocerebrosidase (GC) [1] = target: T1, Glucocerebrosidase (GC) (Homo sapiens, UniProt P04062, R534H); test: "blue" GC enzyme kinetic assay, 384-well; assay type: biochemical; settings: substrate of "blue" assay, 1.9 nM enzyme
# T1 sequence (P04062 40-536 R534H): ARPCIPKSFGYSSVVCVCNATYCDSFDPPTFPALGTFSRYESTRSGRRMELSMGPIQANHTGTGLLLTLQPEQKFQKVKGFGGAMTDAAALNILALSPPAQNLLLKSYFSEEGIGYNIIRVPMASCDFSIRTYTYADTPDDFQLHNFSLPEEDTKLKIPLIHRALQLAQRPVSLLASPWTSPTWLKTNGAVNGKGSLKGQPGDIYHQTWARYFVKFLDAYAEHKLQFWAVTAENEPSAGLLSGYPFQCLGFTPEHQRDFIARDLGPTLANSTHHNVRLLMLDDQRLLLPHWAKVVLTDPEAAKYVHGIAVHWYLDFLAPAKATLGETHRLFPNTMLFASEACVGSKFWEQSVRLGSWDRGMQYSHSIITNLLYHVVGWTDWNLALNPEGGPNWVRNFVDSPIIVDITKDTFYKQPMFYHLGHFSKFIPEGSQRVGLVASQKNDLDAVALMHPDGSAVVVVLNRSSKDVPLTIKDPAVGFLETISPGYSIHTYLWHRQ
# Summary of the method: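 384-well format. 1.9 nM GC in pH 5.9 buffer (50 mM citric acid, 176 mM K2HPO4, 0.01% Tween-20, 10 mM sodium taurocholate). Reaction started with 4MU-β-Glc at final 3000–23.4 μM (1:2 series, eight levels), run at RT. Separate plates were stopped with 1 M NaOH/1 M glycine pH 10 at 2, 4, 6, 8, 10 and 12 min and read at 440 nm. Product was quantified from a 4-methylumbelliferone standard curve.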
# Glucocerebrosidase (GC) [2] = target: T1, Glucocerebrosidase (GC); test: 4MU-β-Glc; assay type: biochemical; settings: read-out: IC50 in the "blue" GC assay; known GC inhibitors; 800 μM 4MU-β-Glc, 1.9 nM enzyme
# [3] = CBE solutions in DMSO left at RT for more than a few hours (data not shown)
# Glucocerebrosidase (GC) [4] = target: T1, Glucocerebrosidase (GC); test: Res-β-Glc; assay type: biochemical
# Glucocerebrosidase (GC) [5] = target: T1, Glucocerebrosidase (GC); test: "red" GC enzyme kinetic assay, 384-well; assay type: biochemical; settings: substrate of "red" assay, 1.9 nM enzyme
# Summary of the method: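 Kinetics were run in 384-well plates with 1.9 nM GC in pH 5.9 citrate/K2HPO4 buffer containing 0.01% Tween-20 and 10 mM sodium taurocholate. Res-β-Glc was added at final 100, 60, 40, 20, 10, 5 and 2.5 μM at RT, with no stop step. One plate was read continuously for 610 nm emission at 2 min intervals. Product was converted using a resorufin standard curve in assay buffer.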
# [6] = varied substrate concentrations
smiles,measurement,setting,value
"Cc1cc(=O)oc2cc(O[C@@H]3O[C@H](CO)[C@@H](O)[C@H](O)[C@H]3O)ccc12 [4MU-β-Glc, 4-methylumbelliferyl β-D-glucopyranoside]",Vmax,Glucocerebrosidase (GC) [1],1.56 pmol/min
same,Km,Glucocerebrosidase (GC) [1]; [6],768 µM
"O[C@H]1[C@H](O)[C@@H](O)[C@@H]2O[C@@H]2[C@@H]1O [CBE, Conduritol β-epoxide]",IC50,Glucocerebrosidase (GC) [2],15.4 µM
same,shift of IC50 value,[3],2- to 10 fold
same,IC50,"Glucocerebrosidase (GC) [4]; read-out: IC50 in the ""red"" GC assay, known GC inhibitors, 30 μM Res-β-Glc, 1.9 nM enzyme",13 µM
N.N.[Cl][Pt][Cl] [Cisplatin],GC inhibitory activity on hit confirmation,"Glucocerebrosidase (GC) [4]; neat samples of primary hits, ""red"" GC enzyme assay",inactive
"O=c1ccc2nc3ccc(O[C@@H]4O[C@H](CO)[C@@H](O)[C@H](O)[C@H]4O)cc3oc-2c1 [Res-β-Glc, Resorufin β-D-glucopyranoside]",Vmax,Glucocerebrosidase (GC) [5],7.11 pmol/min
same,Km,Glucocerebrosidase (GC) [5]; [6],33 µM
"CN[C@@H](C)[C@H](O)c1ccccc1 [compound 1, (-)-Ephedrine hemisulfate]",IC50,Glucocerebrosidase (GC) [4],0.79 µM
"O=C(/C=C/c1ccc(O)cc1)c1ccc(O)cc1O [compound 2, Isoliquiritigenin]",IC50,Glucocerebrosidase (GC) [4],2.57 µM
"CC[N+](CC)(CC)CCOc1cccc(OCC[N+](CC)(CC)CC)c1OCC[N+](CC)(CC)CC [compound 3, Gallamine triethiodide]",IC50,Glucocerebrosidase (GC) [4],3.59 µM
"C[N+]1(C)CCN(c2ccccc2)CC1 [compound 6, 1,1-Dimethyl-4-phenyl-piperazinium iodide]",IC50,Glucocerebrosidase (GC) [4],6.8 µM
"O=c1c2ccccc2[se]n1-c1ccccc1 [compound 10, Ebselen]",IC50,Glucocerebrosidase (GC) [4],0.63 µM
